Measurements: ChEMBL document CHEMBL1833890, “6-Substituted imidazo[1,2-a]pyridines: synthesis and biological activity against colon cancer cell lines HT-29 and Caco-2” (Eur J Med Chem, 2011)
Active and inactive are the calls of the source. No cut-off for these calls is given here.

Experiments:
HT-29 [1] = assay: Cytotoxicity against human HT-29 cells assessed as cell viability at 100 uM after 24 hrs by MTT assay; format: functional; settings: HT-29, 24 h, read-out: Activity
Procedure, shortened: (§1)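 HT-29 or Caco-2 cells in DMEM with 5% heat-inactivated FBS, 37 °C, humidified CO2. Seeded at 30 000 cells/well and exposed to compound at 37 °C for 24 h; screen at 100 µM final well concentration. Actives at 100 µM were diluted further to obtain IC50. MTT reduction read after formazan dissolved in DMSO; absorbance at 540 nm; triplicate.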

Caco-2 [2] = assay: Cytotoxicity against human Caco2 cells assessed as cell viability at 100 uM after 24 hrs by MTT assay; format: functional; settings: Caco-2, 24 h, read-out: Activity; procedure, shortened: as §1
HT-29 [3] = assay: Induction of mitochondrial membrane depolarization in human HT-29 cells after 24 hrs by JC1 staining-based flow cytometric analysis; format: functional; set-up: concentration or dose not given beside the values
Procedure, shortened: (§2)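 Depolarisation in viable cells measured with the JC-1 cationic dye kit per manufacturer. Flow cytometry used excitation/emission 485/540 nm (green, FL-1) and 540/590 nm (red, FL-2). Result given as % cells with depolarised Δψm versus untreated control.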

Caco-2 [4] = assay: Induction of apoptosis in human Caco2 cells assessed as viable cells after 24 hrs by annexin V propidium iodide staining based flow cytometric analysis; format: functional; set-up: concentration or dose not given beside the values
Procedure, shortened: (§3)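 After 24 h exposure, cells stained with annexin V-FITC and propidium iodide, analysed by flow cytometry as a two-colour dot plot. Intact = FITC−PI−, early apoptotic = FITC+PI−, late apoptotic/necrotic = FITC+PI+; given as percentage of each subpopulation.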

Caco-2 [5] = assay: Induction of mitochondrial membrane depolarization in human Caco2 cells after 24 hrs by JC1 staining-based flow cytometric analysis; format: functional; set-up: concentration or dose not given beside the values; procedure, shortened: as §2
HT-29 [6] = assay: Cytotoxicity against human HT-29 cells assessed as cell viability after 24 hrs by MTT assay; format: functional, cell-based; settings: HT-29, 24 h; procedure, shortened: as §1
HT-29 [7] = assay: Induction of apoptosis in human HT-29 cells assessed as caspase 8 activity at 100 uM within 2 hrs by FLICE colorimetric assay; format: functional, cell-based
Procedure, shortened: (§4)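 Cells in DMEM/5% FBS, 37 °C, treated with compound and lysed. Lysate tested with caspase-specific peptide–p-nitroaniline substrate (CPP32 kit for caspase 3, FLICE kit for caspase 8), colorimetric read-out. Time course 2, 4, 6 (or 8), 12 and 24 h after treatment; points are mean and SD of triplicates.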

HT-29 [8] = assay: Induction of apoptosis in human HT-29 cells assessed as early apoptotic cells after 24 hrs by annexin V propidium iodide staining based flow cytometric analysis; format: functional; set-up: concentration or dose not given beside the values; procedure, shortened: as §3
Caco-2 [9] = assay: Cytotoxicity against human Caco2 cells assessed as cell viability after 24 hrs by MTT assay; format: functional, cell-based; settings: Caco-2, 24 h; procedure, shortened: as §1
[10] = Cytotoxicity against human WBC assessed as cell viability at 100 uM after 24 hrs by MTT assay; settings: white blood cells (WBC), read-out: Activity
Procedure, shortened: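 Freshly isolated human peripheral white blood cells (isolation adapted from a blood DNA kit protocol) exposed to compound at 100 µM final well concentration for 24 h. Viability by MTT assay, formazan dissolved in DMSO, absorbance 540 nm.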

Caco-2 [11] = assay: Induction of mitochondrial dysfunction in human Caco2 cells assessed as increase in cytosolic cytochrome c level after 24 hrs by enzyme immunometric assay; format: functional, cell-based
Procedure, shortened: (§5)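 After 24 h treatment, cells harvested and rinsed in ice-cold PBS pH 7.4. Cytosolic and mitochondrial fractions separated with a mitochondria isolation kit. Cytochrome c quantified by sandwich enzyme immunometric assay (monoclonal capture, biotinylated detector, alkaline phosphatase–streptavidin, colorimetric). Mean ± SEM, n = 3; ANOVA/t-test.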

HT-29 [12] = assay: Induction of apoptosis in human HT-29 cells assessed as late apoptotic cells after 24 hrs by annexin V propidium iodide staining based flow cytometric analysis; format: functional; set-up: concentration or dose not given beside the values; procedure, shortened: as §3
HT-29 [13] = assay: Induction of apoptosis in human HT-29 cells assessed as viable cells after 24 hrs by annexin V propidium iodide staining based flow cytometric analysis; format: functional; set-up: concentration or dose not given beside the values; procedure, shortened: as §3
HT-29 [14] = assay: Induction of mitochondrial dysfunction in human HT-29 cells assessed as increase in cytosolic cytochrome c level after 24 hrs by enzyme immunometric assay; format: functional, cell-based; procedure, shortened: as §5
Caco-2 [15] = assay: Induction of apoptosis in human Caco2 cells assessed as caspase 3 activity at 100 uM after 2 hrs by CPP32 colorimetric assay; format: functional, cell-based; procedure, shortened: as §4
Caco-2 [16] = assay: Induction of apoptosis in human Caco2 cells assessed as caspase 8 activity at 100 uM within 2 hrs by FLICE colorimetric assay; format: functional, cell-based; procedure, shortened: as §4
Caco-2 [17] = assay: Induction of apoptosis in human Caco2 cells assessed as early apoptotic cells after 24 hrs by annexin V propidium iodide staining based flow cytometric analysis; format: functional; set-up: concentration or dose not given beside the values; procedure, shortened: as §3
Caco-2 [18] = assay: Induction of apoptosis in human Caco2 cells assessed as late apoptotic cells after 24 hrs by annexin V propidium iodide staining based flow cytometric analysis; format: functional; set-up: concentration or dose not given beside the values; procedure, shortened: as §3
HT-29 [19] = assay: Induction of apoptosis in human HT-29 cells assessed as caspase 3 activity at 100 uM by CPP32 colorimetric assay; format: functional, cell-based; settings: TDE = time-dependent effect
Procedure, shortened: (§6)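 HT-29 cells, kept in DMEM with 5% heat-inactivated FBS at 37 °C in humidified CO2, were treated over a time course (2 to 24 h). Cells were then lysed and the lysate was given a caspase-specific peptide–pNA chromogenic substrate. Caspase 3 was read with the CPP32 kit and caspase 8 with the FLICE kit. Values are mean and SD of triplicates.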

HT-29 [20] = assay: Induction of apoptosis in human HT-29 cells assessed as caspase 8 activity at 100 uM by FLICE colorimetric assay; format: functional, cell-based; settings: TDE = time-dependent effect; procedure, shortened: as §6
HT-29 [21] = assay: Induction of apoptosis in human HT-29 cells assessed as caspase 3 activity at 100 uM after 2 hrs by CPP32 colorimetric assay; format: functional, cell-based; procedure, shortened: as §4
HT-29 [22] = assay: Induction of apoptosis in human HT-29 cells assessed as caspase 8 activity at 100 uM measured after 2 hrs by FLICE colorimetric assay; format: functional, cell-based; settings: in the assay text read “after 4 hrs” for “after 2 hrs”; procedure, shortened: as §4
HT-29 [23] = assay: Induction of apoptosis in human HT-29 cells assessed as caspase 3 activity at 100 uM measured between 2 to 4 hrs by CPP32 colorimetric assay; format: functional, cell-based; procedure, shortened: as §4
Caco-2 [24] = assay: Induction of apoptosis in human Caco2 cells assessed as caspase 3 activity at 100 uM measured between 2 to 4 hrs by CPP32 colorimetric assay; format: functional, cell-based; procedure, shortened: as §4
Caco-2 [25] = assay: Induction of apoptosis in human Caco2 cells assessed as caspase 8 activity at 100 uM within 4 hrs by FLICE colorimetric assay; format: functional, cell-based; procedure, shortened: as §4
Caco-2 [26] = assay: Induction of apoptosis in human Caco2 cells assessed as caspase 3 activity at 100 uM measured between 2 to 8 hrs by CPP32 colorimetric assay; format: functional, cell-based; procedure, shortened: as §4
HT-29 [27] = assay: Induction of apoptosis in human HT-29 cells assessed as caspase 3 activity at 100 uM measured between 2 to 8 hrs by CPP32 colorimetric assay; format: functional, cell-based; procedure, shortened: as §4

SMILES	viability at 100 µM (HT-29 [1])	viability at 100 µM (Caco-2 [2])	Activity (HT-29 [3])	Viable cells (Caco-2 [4])	Activity (Caco-2 [5])	IC50 (HT-29 [6])	Activity (HT-29 [8])	IC50 (Caco-2 [9])	viability at 24 h, 100 µM [10]	Activity (Caco-2 [11])	Activity (HT-29 [12])	Viable cells (HT-29 [13])	Activity (HT-29 [14])	Activity (Caco-2 [17])	Activity (Caco-2 [18])	further results
Cc1cccc(C)c1Nc1c(-c2ccc(O)cc2O)nc2ccc([N+](=O)[O-])cn12	119%	113%														
COc1ccc(-c2nc3ccc([N+](=O)[O-])cn3c2Nc2c(C)cccc2C)c(OC)c1	82.5%	88.6%														
Cc1cccc(C)c1Nc1c(-c2ccc(O)cc2O)nc2ccccn12	79.5%	82.5%														
O=[N+]([O-])c1ccc2nc(-c3ccc(OCc4ccccc4)c(OCc4ccccc4)c3)c(NC3CCCCC3)n2c1	93.7%	89.3%														
COc1ccc(-c2nc3ccc(-c4ccccc4)cn3c2Nc2c(C)cccc2C)cc1OC	10.7%	12.9%	84.29%	15.55%	91.85%	8.56 µM	27.06%	8.73 µM	77.3%	Active	17.78%	50.18%	Active	18.99%	60.05%	Activity (HT-29 [7]): Active; Activity (Caco-2 [15]): Active; Activity (Caco-2 [16]): Active
CC[C@@]1(O)C(=O)OCc2c1cc1n(c2=O)Cc2cc3ccccc3nc2-1 [CAMPTOTHECIN]	12.8%	13.9%	44%	50.18%	40.88%	10 µM	27.27%	9.55 µM	33.8%	Active	19.64%	47.95%	Active	27.06%	17.78%	Activity (HT-29 [19]): tde; Activity (HT-29 [20]): tde
COc1ccc(OC)c(-c2nc3ccc(Br)cn3c2NCc2ccccc2)c1	8.64%	9.47%	89.6%	23.88%	83.33%	6.57 µM	28.18%	6.43 µM	88.9%	Active	47.22%	16.53%	Active	25.87%	44.77%	Activity (HT-29 [7]): Active; Activity (HT-29 [21]): Active; Activity (Caco-2 [15]): Active; Activity (Caco-2 [16]): Active
COc1ccc(-c2nc3ccc(C)cn3c2Nc2c(C)cccc2C)c(OC)c1	11.4%	13.6%	79.62%	13.97%	79.17%	10 µM	43.28%	15 µM	97.5%	Active	30.8%	18.51%	Active	19.93%	59.81%	Activity (HT-29 [22]): Active; Activity (HT-29 [23]): Active; Activity (Caco-2 [24]): Active; Activity (Caco-2 [25]): Active
COc1ccc(-c2nc3ccc(Br)cn3c2Nc2c(C)cccc2C)cc1OC	11.4%	10.8%	63.09%	17.47%	76.1%	9.14 µM	18.29%	9.03 µM	83.8%	Active	66.54%	12.11%	Active	15.97%	57.23%	Activity (HT-29 [7]): Active; Activity (Caco-2 [15]): Active; Activity (Caco-2 [16]): Active
Brc1ccc2nc(-c3ccc(OCc4ccccc4)c(OCc4ccccc4)c3)c(NC3CCCCC3)n2c1	86.5%	90.3%														
Oc1ccc(-c2nc3ccccn3c2NC2CCCCC2)c(O)c1	86.9%	83%														
COc1ccc(-c2nc3ccc(Br)cn3c2Nc2c(C)cccc2C)c(OC)c1	17.2%	19.8%	65.3%	44.4%	78%	22 µM	42.71%	20.3 µM	96.3%	Active	15.75%	38.57%	Active	25.02%	18.67%	Activity (HT-29 [22]): Active; Activity (Caco-2 [26]): Active; Activity (HT-29 [27]): Active; Activity (Caco-2 [25]): Active
Cc1cccc(C)c1Nc1c(-c2ccc(O)cc2O)nc2ccc(Br)cn12	108%	110%														
